TAAR1 agonist – human TAAR1 agonism; actives 0.99% (n = 360,000); Q96RJ0; activation, % at 3 µM; CHO RD-HGA16 TAAR1, Fluo-8 calcium fluorescence; vehicle wells 0%, saturating PEA agonist 100%;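 active = activation above the mean activation of all test compounds in the run plus 3 SD, cut at about 38% in these data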
Target sequence (Q96RJ0 whole entry, looked up): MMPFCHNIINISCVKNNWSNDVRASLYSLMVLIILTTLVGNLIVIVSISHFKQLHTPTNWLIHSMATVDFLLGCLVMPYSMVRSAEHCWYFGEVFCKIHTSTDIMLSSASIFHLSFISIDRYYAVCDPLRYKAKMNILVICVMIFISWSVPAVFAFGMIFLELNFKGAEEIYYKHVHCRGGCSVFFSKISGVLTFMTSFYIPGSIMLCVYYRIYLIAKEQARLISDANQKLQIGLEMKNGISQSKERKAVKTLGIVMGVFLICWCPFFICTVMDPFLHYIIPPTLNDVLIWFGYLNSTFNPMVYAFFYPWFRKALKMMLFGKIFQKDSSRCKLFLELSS
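Assay system: CHO-derived RD-HGA16 cells with stable Gα16 and human TAAR1; timing: 17-24 h seeding, 75 min 37 °C dye, 30 min RT; read-out: % activation from peak over basal fluorescence ratio, DMSO-to-PEA scaled; measured by: kinetic Fluo-8 calcium fluorescence; benchmarks: low control DMSO, high control PEA (EC100); doses: 3 µM single concentration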
rCAG RNA binder – molecules binding r(CAG) RNA repeats | r(CAG) RNA repeat, TO-PRO-1 dye displacement fluorescence | actives 1.3% (n = 370,000) | inhibition, % at 3 µM;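 active = inhibition above the plate cutoff, the mean of all test compounds on that plate plus 3 SD, cut at about 35% in these data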;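 note: higher means more dye released from RNA so lower well fluorescence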
NS3 helicase inh – HCV NS3 helicase inhibition; NS3 helicase DNA unwinding, Cy5 molecular beacon fluorescence; inhibition, % at 10.9 µM; actives 0.56% (n = 290,000);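 active = inhibition above the mean of all tested compounds plus 3 SD, set per campaign, cut at about 35% in these data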
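Assay system: hepatitis C virus NS3 helicase domain fragment enzyme. Also added: annealed dual-labelled DNA beacon duplex, ATP-started. Timing: 1 h reaction at 25 °C, ATP-initiated. Technique: Cy5 fluorescence at 0 and 60 min, beacon hairpin quenching. Evaluation: % inhibition of unwinding. Replication: one well per compound.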
TAAR1 antag – human TAAR1 antagonism. Q96RJ0. CHO RD-HGA16 TAAR1, Fluo-8 calcium fluorescence, antagonist. inhibition, % at 3 µM. actives 1.5% (n = 360,000). AID 624466;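 active = inhibition above a per-plate cutoff, the mean inhibition of test compounds on that plate plus 3 SD, cut at about 49% in these data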
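System: RD-HGA16 CHO cells with stable hTAAR1 and Gα16 | Probe or stimulus: EC80 β-phenethylamine stimulus | Dosing: 3 µM, single point | Times: Dye loading 75 min at 37 °C, then 30 min room temperature | Measured by: Fluo-8 calcium-sensitive fluorescence | Read-out basis: % inhibition of agonist calcium response | Replicates: n of 1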
HCV core dimer – HCV core protein dimerization inhibition; TR-FRET GST/Flag-core106 dimerization, 1536-well; inhibition, % at 5 µM; actives 0.33% (n = 300,000);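 active = inhibition above the mean of all tested compounds plus 3 SD, set per screening campaign, cut at about 45% in these data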
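test system = GST/Flag-tagged HCV core106 proteins | probe or stimulus = Eu donor and XL665 acceptor anti-tag antibodies | times = compound-protein-antibody incubation 4 h at 22.5 °C | signal = TR-FRET, excitation 340 nm, emission 617 and 671 nm | measure = percent inhibition of core106 dimerization signal | controls = wells lacking GST-core106 and wells with excess unlabelled core106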
rCAG binder conf – r(CAG) RNA repeat binding, confirmation; inhibition, % at 3 µM; actives 70% (n = 4,300); TO-PRO-1 dye displacement fluorescence; AID 652065; shares compounds with rCAG RNA binder;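 active = inhibition above a per-plate cutoff, the mean inhibition of sample wells plus 3 SD, cut at about 35% in these data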;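 note: loss of TO-PRO-1 fluorescence as compound displaces dye from 1x1 AA loop RNA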
DNA CAG counter – counter-screen for rCAG RNA binders: DNA CAG dye complex inhibitors; shares compounds with rCAG RNA binder; d(CAG) DNA oligo TO-PRO-1 dye displacement, fluorescence; inhibition, % at 3 µM; actives 94% (n = 4,300);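 active = inhibition above its plate's cutoff, the mean test-well inhibition plus 3 SD, cut at about 4.8% in these data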;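 note: hits displace the dye from DNA and so lower well fluorescence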
dCAG dye DR – DNA CAG dye complex inhibition, dose response counter-screen; shares compounds with rCAG RNA binder; DNA CAG/GTC duplex TO-PRO-1 dye displacement fluorescence; IC50, µM; actives 20% (n = 250); AID 686960; in the data active = IC50 below about 10 µM
Hits are given with their value; - = inactive; . = not tested or not shown. Rows were chosen to be rich in hits. Some 3.7% of all compounds tested hit in one or more screens of this group.

SMILES | TAAR1 agonist | rCAG RNA binder | NS3 helicase inh | TAAR1 antag | HCV core dimer | rCAG binder conf | DNA CAG counter | others
O=C(CSc1nnc(SCc2ccccc2)s1)N/N=C/c1c(Cl)cccc1Cl | - | - | - | - | - | . | .
Cc1noc(NS(=O)(=O)c2ccc(NC(=O)c3ccccc3NS(=O)(=O)c3ccc(F)c(F)c3)cc2)c1C | - | 76 | . | - | . | 69 | 30
NNC(=O)CNC(c1ccccc1)c1cc(Br)ccc1NC(=O)c1ccc(Br)cc1 (stereo not drawn) | - | - | - | - | - | . | .
O=C(Nc1ccc(C(=O)O)cc1)/C(=C\c1ccc([N+](=O)[O-])cc1)NC(=O)c1ccc(Br)cc1 | - | 44 | - | - | - | - | 7.0
O=C(CN(Cc1ccccc1Cl)S(=O)(=O)c1ccc(Cl)cc1)N/N=C/c1ccc(C(=O)O)cc1 | - | 71 | - | - | . | 55 | 20
CC(=O)C1C(=O)c2c(cccc2[N+](=O)[O-])C1=Nc1ccc(S(N)(=O)=O)cc1 (stereo not drawn) | - | 37.7 | - | - | - | - | 13.4
CS(=O)(=O)C1=NSC2=NC(=O)/C(=C\c3cccn3-c3ccc(Cl)cc3)C(=N)N21 | - | 85 | - | - | - | 85 | 54
COc1cccc(NC(=O)Nc2nnc(COCCO)s2)c1 | - | - | . | - | . | . | .
CN1C(=O)C[C@@](C#N)(C(=O)N2CCCC2)[C@H]1c1ccccc1 | . | - | . | . | . | . | .
COc1ccc(C(=O)Oc2coc(CSc3nnc(NC(=O)c4cccs4)s3)cc2=O)cc1 | - | 34.8 | - | - | - | 51.5 | 16.4
Cc1ccc(S(=O)(=O)Nc2cc(C(=O)O)ccc2N2CCC(C)CC2)cc1C | . | 42 | . | . | . | 41 | 11
S=c1[nH]nc(-c2ccco2)n1/N=C/c1ccc(Cl)cc1Cl | - | 35 | - | - | - | 64 | 19
Cc1ccc(S(=O)(=O)N2[C@@H](c3ccccc3)C(C(=O)O)=CC[C@H]2c2ccc(Cl)cc2)cc1 | - | 58 | . | - | - | 72 | 34 | dCAG dye DR=-
Cc1ccc(-c2cc(C(=O)Nc3ccc(S(=O)(=O)Nc4onc(C)c4C)cc3)c3ccccc3n2)cc1 | - | 87 | - | - | - | 86 | 61
CCn1c(Cc2cccs2)nnc1SCC(=O)Nc1ccc(OCc2ccccc2)cc1 | . | - | . | . | . | . | .
Cn1c(Cc2cccs2)nnc1SCC(=O)N1CCCc2ccccc21 | - | - | - | - | - | . | .
O=C1/C(=C/c2ccco2)SC(=S)N1c1cccnc1 | - | 65 | - | - | . | 55 | 26
CC(C)Cc1nnc(NS(=O)(=O)c2ccc(Cl)cc2)s1 | - | - | - | - | - | . | .
COc1ccc(/C=C(\NC(=O)c2ccc(OC)cc2)C(=O)Nc2ccc(C(=O)O)cc2)cc1 | - | - | - | - | . | . | .
O=C(O)c1cc(-c2ccc(-c3ccc(F)cc3)o2)nc2ccccc12 | - | 37 | - | - | - | - | -
O=C1NN(c2cccc(Br)c2)C(=O)/C1=C\c1ccccc1 | - | 77 | - | - | - | 39 | 11
CN(C)c1ccc(NC(=O)NC2CCCCN(Cc3cccc(Cl)c3)C2=O)cc1 (stereo not drawn) | . | - | . | . | . | . | .
Cc1ccccc1N(C)C(=O)C1CCCN1S(=O)(=O)c1cccc2cccnc12 (stereo not drawn) | . | - | . | . | . | . | .
COC(=O)[C@]12C[C@H](CC(=O)NCc3cccc(C(F)(F)F)c3)C(=O)N(Cc3ccc(Cl)cc3Cl)C1=C[C@H](C(C)(C)C)O[C@@H]2C | . | - | . | . | . | . | .
COc1ccc(C(C#N)c2nc3ccccc3nc2Cl)cc1 (stereo not drawn) | - | - | - | - | . | . | .
O=C(CN1CCN(Cc2ccc3c(c2)OCO3)CC1)Nc1ccc2c(c1)OCO2 | - | - | - | - | - | . | .
COc1ccc(-n2c(SCC(=O)Nc3ccc(S(=O)(=O)Nc4nccs4)cc3)nnc2-c2ccco2)cc1 | . | 74 | . | . | . | 69 | 30

Screening data deposited in PubChem BioAssay by The Scripps Research Institute Molecular Screening Center.
